Data from ChEMBL document CHEMBL1157314, “Antibacterial, partially acetylated oligorhamnosides from Cleistopholis patens” (2006).
In brackets after ≈: the same amount, converted by molar mass.

Columns and labels:
Assay type in all cases: functional
Staphylococcus aureus [1] = test: Antibacterial activity against methicillin-resistant Staphylococcus aureus ATCC 33591 after 24 hrs by broth microdilution method; conditions: ATCC 33591, 24 h
How it was run: (§1)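 Broth microdilution following NCCLS M7-A6 (2003), with inoculum at the recommended densities. Isolates were placed into panel wells with an autoinoculator and grown in cation-adjusted Mueller-Hinton broth at 35°C in ambient air for overnight to 24 h. Panels were read by eye, and the MIC was taken as no visible growth.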

Staphylococcus aureus [2] = test: Antibacterial activity against methicillin-resistant Staphylococcus aureus 78-13607A after 24 hrs by broth microdilution method; how it was run: as §1
Staphylococcus aureus [3] = test: Antibacterial activity against linezolid-resistant Staphylococcus aureus 106-12591A isolate after 24 hrs by broth microdilution method; how it was run: as §1
Staphylococcus aureus [4] = test: Antibacterial activity against oxacillin-susceptible Staphylococcus aureus ATCC 29213 after 24 hrs by broth microdilution method; conditions: ATCC 29213, 24 h; how it was run: as §1
Staphylococcus aureus [5] = test: Antibacterial activity against oxacillin-resistant Staphylococcus aureus ATCC 33591 after 24 hrs by broth microdilution method; conditions: ATCC 33591, 24 h; how it was run: as §1
[6] = tested on: Staphylococcus epidermidis; test: Antibacterial activity against oxacillin-susceptible Staphylococcus epidermidis isolate 12-1788A isolate after 24 hrs by broth microdilution method
[7] = tested on: Staphylococcus haemolyticus; test: Antibacterial activity against oxacillin-resistant Staphylococcus haemolyticus 107-1240C isolate after 24 hrs by broth microdilution method; how it was run: as §1
Enterococcus faecalis [8] = test: Antibacterial activity against ampicillin and vancomycin-susceptible Enterococcus faecalis ATCC 29212 after 24 hrs by broth microdilution method; conditions: ATCC 29212, 24 h; how it was run: as §1
Enterococcus faecium [9] = test: Antibacterial activity against ampicillin and vancomycin-resistant Enterococcus faecium 24-45A isolate after 24 hrs by broth microdilution method; how it was run: as §1
Streptococcus pneumoniae [10] = test: Antibacterial activity against penicillin-intermediate resistant Streptococcus pneumoniae ATCC 49619 after 24 hrs by broth microdilution method; conditions: ATCC 49619, 24 h; how it was run: as §1
Streptococcus pneumoniae [11] = test: Antibacterial activity against penicillin-resistant Streptococcus pneumoniae 33-50B isolate after 24 hrs by broth microdilution method; how it was run: as §1
Corynebacterium jeikeium = test: Antibacterial activity against Corynebacterium jeikeium 15-196A isolate after 24 hrs by broth microdilution method
How it was run: (§2)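 Broth microdilution following NCCLS M7-A6 (2003) inocula; isolates transferred aseptically into panel wells with an autoinoculator; cation-adjusted Mueller-Hinton broth; incubated overnight to 24 h at 35°C in ambient air; panels read by eye, MIC taken as lowest concentration with no visible growth.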

Bacillus cereus = test: Antibacterial activity against Bacillus cereus 24-59A isolate after 24 hrs by broth microdilution method
Streptococcus pyogenes = test: Antibacterial activity against erythromycin-resistant Streptococcus pyogenes 91-8747 isolate after 24 hrs by broth microdilution method; how it was run: as §1
Streptococcus mitis = test: Antibacterial activity against penicillin-resistant Streptococcus mitis 61-2900C isolate after 24 hrs by broth microdilution method; how it was run: as §1
Pseudomonas aeruginosa = test: Antibacterial activity against sPseudomonas aeruginosa ATCC 27853 after 24 hrs by broth microdilution method; conditions: ATCC 27853, 24 h; how it was run: as §2
Escherichia coli = test: Antibacterial activity against sEscherichia coli ATCC 25922 after 24 hrs by broth microdilution method; conditions: ATCC 25922, 24 h; how it was run: as §2
Staphylococcus aureus [12] = test: Antibacterial activity against mupirocin-resistant Staphylococcus aureus 4-90A isolate after 24 hrs by broth microdilution method; how it was run: as §1
Staphylococcus aureus [13] = test: Antibacterial activity against quinupristin/dalfopristin-resistant Staphylococcus aureus 300-12053A isolate after 24 hrs by broth microdilution method; how it was run: as §1
Staphylococcus [14] = test: Antibacterial activity against mupirocin-resistant coagulase negative Staphylococcus 63-18A isolate after 24 hrs by broth microdilution method; how it was run: as §1
Staphylococcus [15] = test: Antibacterial activity against quinupristin/dalfopristin-resistant coagulase negative Staphylococcus 90-10840A isolate after 24 hrs by broth microdilution method; how it was run: as §1
Staphylococcus [16] = test: Antibacterial activity against coagulase negative linezolid-resistant Staphylococcus 82-1645A isolate after 24 hrs by broth microdilution method; how it was run: as §1
Enterococcus faecalis [17] = test: Antibacterial activity against vancomycin-resistant Enterococcus faecalis 48-22D isolate with vanA phenotype after 24 hrs by broth microdilution method; how it was run: as §1
Enterococcus faecalis [18] = test: Antibacterial activity against vancomycin-resistant Enterococcus faecalis 82-876D with vanB phenotype isolate after 24 hrs by broth microdilution method; how it was run: as §1
Enterococcus faecalis [19] = test: Antibacterial activity against linezolid-resistant Enterococcus faecalis 15-5341 isolate after 24 hrs by broth microdilution method; how it was run: as §1
Enterococcus faecalis [20] = test: Antibacterial activity against gentamycin and streptomycin-resistant Enterococcus faecalis 39-11D isolate after 24 hrs by broth microdilution method; how it was run: as §1
Enterococcus faecium [21] = test: Antibacterial activity against vancomycin-resistant Enterococcus faecium 103-1232D isolate with vanB phenotype after 24 hrs by broth microdilution method; how it was run: as §1
Enterococcus faecium [22] = test: Antibacterial activity against vancomycin-resistant Enterococcus faecium 15-206A isolate with vanA phenotype after 24 hrs by broth microdilution method; how it was run: as §1
Enterococcus faecium [23] = test: Antibacterial activity against linezolid-resistant Enterococcus faecium 11-4103A isolate after 24 hrs by broth microdilution method; how it was run: as §1
Enterococcus faecium [24] = test: Antibacterial activity against quinupristin/dalfopristin-resistant Enterococcus faecium 65-1208A isolate after 24 hrs by broth microdilution method; how it was run: as §1
Bacillus sp. [25] = test: Antibacterial activity against tetracycline-resistant Bacillus sp. 107-1461D isolate after 24 hrs by broth microdilution method; conditions: Bacillus sp. (in: firmicutes); how it was run: as §1
Bacillus sp. [26] = test: Antibacterial activity against trimethoprim/sulfamethaxazole-resistant Bacillus sp. 67-1057A isolate after 24 hrs by broth microdilution method; conditions: Bacillus sp. (in: firmicutes); how it was run: as §1
Bacillus sp. [27] = test: Antibacterial activity against erythromycin-resistant Bacillus sp. 32-2406A isolate after 24 hrs by broth microdilution method; conditions: Bacillus sp. (in: firmicutes); how it was run: as §1
Streptococcus pneumoniae [28] = test: Antibacterial activity against multidrug resistant Streptococcus pneumoniae 68-2307B isolate after 24 hrs by broth microdilution method; how it was run: as §1
Streptococcus pneumoniae [29] = test: Antibacterial activity against erythromycin and clindamycin-resistant Streptococcus pneumoniae 4-38B isolate after 24 hrs by broth microdilution method; how it was run: as §1
Streptococcus pneumoniae [30] = test: Antibacterial activity against erythromycin-resistant and clindamycin-susceptible Streptococcus pneumoniae 35-405B isolate after 24 hrs by broth microdilution method; how it was run: as §1
Corynebacterium sp. [31] = test: Antibacterial activity against doxycyclin-resistant Corynebacterium sp. 105-1513C isolate after 24 hrs by broth microdilution method; how it was run: as §1
Corynebacterium sp. [32] = test: Antibacterial activity against streptomycin-resistant Corynebacterium sp. 61-5454A isolate after 24 hrs by broth microdilution method; how it was run: as §1
Corynebacterium sp. [33] = test: Antibacterial activity against rifampin-resistant Corynebacterium sp. 58-9161A isolate after 24 hrs by broth microdilution method; how it was run: as §1
Streptococcus [34] = test: Antibacterial activity against erythromycin and clindamycin-resistant beta-haemolytic sStreptococcus 91-526D isolate after 24 hrs by broth microdilution method; how it was run: as §1
Streptococcus [35] = test: Antibacterial activity against erythromycin-resistant and clindamycin-susceptible beta-haemolytic sStreptococcus 109-820D isolate after 24 hrs by broth microdilution method; how it was run: as §1
Streptococcus [36] = test: Antibacterial activity against levofloxacin-resistant beta-haemolytic sStreptococcus 19-756A isolate after 24 hrs by broth microdilution method; how it was run: as §1
Streptococcus [37] = test: Antibacterial activity against mupirocin-resistant viridans group sStreptococcus 32-2395A isolate after 24 hrs by broth microdilution method; how it was run: as §1
Streptococcus [38] = test: Antibacterial activity against levafloxacin-resistant viridans group Streptococcus 107-6380A isolate after 24 hrs by broth microdilution method; how it was run: as §1
Streptococcus [39] = test: Antibacterial activity against linezolid-resistant viridans group Streptococcus 27-2832A isolate after 24 hrs by broth microdilution method; how it was run: as §1
Streptococcus [40] = test: Antibacterial activity against multidrug-resistant viridans group Streptococcus 58-1602D isolate after 24 hrs by broth microdilution method; how it was run: as §1

CCCCCCCCCCCCO[C@@H]1O[C@@H](C)[C@H](O[C@@H]2O[C@@H](C)[C@H](OC(C)=O)[C@@H](O[C@@H]3O[C@@H](C)[C@H](OC(C)=O)[C@@H](O[C@@H]4O[C@@H](C)[C@H](O)[C@@H](OC(C)=O)[C@H]4O)[C@H]3OC(C)=O)[C@H]2O)[C@@H](O)[C@H]1O
MIC (Staphylococcus aureus [1]): 8 µg/mL (≈ 8.52 µM)
MIC (Staphylococcus aureus [2]): 16 µg/mL (≈ 17 µM)

CCCCCCCCCCCCO[C@@H]1O[C@@H](C)[C@H](O[C@@H]2O[C@@H](C)[C@H](OC(C)=O)[C@@H](O[C@@H]3O[C@@H](C)[C@H](OC(C)=O)[C@@H](O[C@@H]4O[C@@H](C)[C@H](OC(C)=O)[C@@H](O)[C@H]4O)[C@H]3OC(C)=O)[C@H]2O)[C@@H](O)[C@H]1O
MIC (Staphylococcus aureus [3]): 2 µg/mL (≈ 2.13 µM)
MIC (Staphylococcus aureus [1]): 0.5 µg/mL (≈ 0.532 µM)
MIC (Staphylococcus aureus [2]): 1 µg/mL (≈ 1.06 µM)
MIC (Staphylococcus aureus [4]): 4 µg/mL (≈ 4.26 µM)
MIC (Staphylococcus aureus [5]): 2 µg/mL (≈ 2.13 µM)
MIC [6]: > 32 µg/mL
MIC [7]: 32 µg/mL (≈ 34.1 µM)
MIC (Enterococcus faecalis [8]): 2 µg/mL (≈ 2.13 µM)
MIC (Enterococcus faecium [9]): 2 µg/mL (≈ 2.13 µM)
MIC (Streptococcus pneumoniae [10]): 4 µg/mL (≈ 4.26 µM)
MIC (Streptococcus pneumoniae [11]): 4 µg/mL (≈ 4.26 µM)
MIC (Corynebacterium jeikeium): 32 µg/mL (≈ 34.1 µM)
MIC (Bacillus cereus): 2 µg/mL (≈ 2.13 µM)
MIC (Streptococcus pyogenes): 4 µg/mL (≈ 4.26 µM)
MIC (Streptococcus mitis): 4 µg/mL (≈ 4.26 µM)
MIC (Pseudomonas aeruginosa): > 32 µg/mL
MIC (Escherichia coli): > 32 µg/mL
MIC (Staphylococcus aureus [12]): > 2 µg/mL
MIC (Staphylococcus aureus [13]): 2 µg/mL (≈ 2.13 µM)
MIC (Staphylococcus [14]): > 32 µg/mL
MIC (Staphylococcus [15]): > 32 µg/mL
MIC (Staphylococcus [16]): > 32 µg/mL
MIC (Enterococcus faecalis [17]): 2 µg/mL (≈ 2.13 µM)
MIC (Enterococcus faecalis [18]): 2 µg/mL (≈ 2.13 µM)
MIC (Enterococcus faecalis [19]): 2 µg/mL (≈ 2.13 µM)
MIC (Enterococcus faecalis [20]): 2 µg/mL (≈ 2.13 µM)
MIC (Enterococcus faecium [21]): 2 µg/mL (≈ 2.13 µM)
MIC (Enterococcus faecium [22]): 2 µg/mL (≈ 2.13 µM)
MIC (Enterococcus faecium [23]): 2 µg/mL (≈ 2.13 µM)
MIC (Enterococcus faecium [24]): 2 µg/mL (≈ 2.13 µM)
MIC (Bacillus sp. [25]): 2 µg/mL (≈ 2.13 µM)
MIC (Bacillus sp. [26]): 2 µg/mL (≈ 2.13 µM)
MIC (Bacillus sp. [27]): 2 µg/mL (≈ 2.13 µM)
MIC (Streptococcus pneumoniae [28]): 4 µg/mL (≈ 4.26 µM)
MIC (Streptococcus pneumoniae [29]): 4 µg/mL (≈ 4.26 µM)
MIC (Streptococcus pneumoniae [30]): 4 µg/mL (≈ 4.26 µM)
MIC (Corynebacterium sp. [31]): 16 µg/mL (≈ 17 µM)
MIC (Corynebacterium sp. [32]): 16 µg/mL (≈ 17 µM)
MIC (Corynebacterium sp. [33]): 16 µg/mL (≈ 17 µM)
MIC (Streptococcus [34]): 4 µg/mL (≈ 4.26 µM)
MIC (Streptococcus [35]): 4 µg/mL (≈ 4.26 µM)
MIC (Streptococcus [36]): 4 µg/mL (≈ 4.26 µM)
MIC (Streptococcus [37]): 4 µg/mL (≈ 4.26 µM)
MIC (Streptococcus [38]): 4 µg/mL (≈ 4.26 µM)
MIC (Streptococcus [39]): 4 µg/mL (≈ 4.26 µM)
MIC (Streptococcus [40]): 4 µg/mL (≈ 4.26 µM)
